Measurements as given in ChEMBL document CHEMBL5696442, “Discovery of type II inhibitors of TGFβ-activated kinase 1 (TAK1) and mitogen-activated protein kinase kinase kinase kinase 2 (MAP4K2)” (J Med Chem, 2015).
Active and inactive are the calls of the source. No cut-off for these calls is given here.

What was measured:
[1] = molecular target: T1, Serine/threonine-protein kinase 3 (Homo sapiens) (UniProt Q13188); assay: Inhibition of MST2 Lys2 labeling site harbouring IHRDIKAGNILLNTEGHAK in human Huh-7 cell lysate at 1 uM by KiNativ Profiling analysis relative to control; format: subcellular
T1 sequence (whole entry): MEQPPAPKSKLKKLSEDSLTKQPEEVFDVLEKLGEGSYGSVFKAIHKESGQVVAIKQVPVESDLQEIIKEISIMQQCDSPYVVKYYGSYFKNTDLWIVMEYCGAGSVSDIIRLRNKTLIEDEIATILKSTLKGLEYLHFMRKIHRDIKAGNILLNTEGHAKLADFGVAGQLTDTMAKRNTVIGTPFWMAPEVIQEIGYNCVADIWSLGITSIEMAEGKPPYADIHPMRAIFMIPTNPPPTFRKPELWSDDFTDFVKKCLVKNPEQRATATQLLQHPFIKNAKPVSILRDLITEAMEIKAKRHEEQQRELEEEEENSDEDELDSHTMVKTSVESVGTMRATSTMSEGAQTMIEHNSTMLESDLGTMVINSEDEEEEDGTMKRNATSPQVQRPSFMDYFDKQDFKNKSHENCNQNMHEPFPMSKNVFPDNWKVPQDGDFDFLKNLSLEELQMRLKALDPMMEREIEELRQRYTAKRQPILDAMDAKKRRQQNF

[2] = molecular target: T2, Phosphorylase b kinase gamma catalytic chain, liver/testis isoform (Homo sapiens) (UniProt P15735); assay: Inhibition of PHKg2 Lys1 labeling site in human Huh-7 cell lysate at 1 uM by KiNativ Profiling analysis relative to control; format: subcellular
T2 sequence (whole entry): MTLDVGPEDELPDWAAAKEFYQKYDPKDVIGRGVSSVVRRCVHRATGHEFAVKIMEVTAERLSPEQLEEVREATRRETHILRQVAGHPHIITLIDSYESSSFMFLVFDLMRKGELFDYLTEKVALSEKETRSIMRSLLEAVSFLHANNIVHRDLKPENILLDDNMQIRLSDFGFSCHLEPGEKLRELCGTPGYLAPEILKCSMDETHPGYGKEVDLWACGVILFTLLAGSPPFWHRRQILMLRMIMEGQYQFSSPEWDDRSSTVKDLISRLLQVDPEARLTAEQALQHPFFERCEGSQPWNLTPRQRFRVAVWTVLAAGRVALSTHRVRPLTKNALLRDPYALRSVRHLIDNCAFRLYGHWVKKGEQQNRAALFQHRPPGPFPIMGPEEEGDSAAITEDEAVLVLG

[3] = molecular target: Ribosomal protein S6 kinase alpha-3 (Homo sapiens) (UniProt P51812); assay: Inhibition of RSK2 domain2 Lys2 labeling site harbouring DLKPSNILYVDESGNPESIR in human Huh-7 cells at 1 uM by KiNativ Profiling analysis relative to control; format: cell-based
Chain of Ribosomal protein S6 kinase alpha-3 (Homo sapiens) (P51812 whole entry, the tested form may be a part): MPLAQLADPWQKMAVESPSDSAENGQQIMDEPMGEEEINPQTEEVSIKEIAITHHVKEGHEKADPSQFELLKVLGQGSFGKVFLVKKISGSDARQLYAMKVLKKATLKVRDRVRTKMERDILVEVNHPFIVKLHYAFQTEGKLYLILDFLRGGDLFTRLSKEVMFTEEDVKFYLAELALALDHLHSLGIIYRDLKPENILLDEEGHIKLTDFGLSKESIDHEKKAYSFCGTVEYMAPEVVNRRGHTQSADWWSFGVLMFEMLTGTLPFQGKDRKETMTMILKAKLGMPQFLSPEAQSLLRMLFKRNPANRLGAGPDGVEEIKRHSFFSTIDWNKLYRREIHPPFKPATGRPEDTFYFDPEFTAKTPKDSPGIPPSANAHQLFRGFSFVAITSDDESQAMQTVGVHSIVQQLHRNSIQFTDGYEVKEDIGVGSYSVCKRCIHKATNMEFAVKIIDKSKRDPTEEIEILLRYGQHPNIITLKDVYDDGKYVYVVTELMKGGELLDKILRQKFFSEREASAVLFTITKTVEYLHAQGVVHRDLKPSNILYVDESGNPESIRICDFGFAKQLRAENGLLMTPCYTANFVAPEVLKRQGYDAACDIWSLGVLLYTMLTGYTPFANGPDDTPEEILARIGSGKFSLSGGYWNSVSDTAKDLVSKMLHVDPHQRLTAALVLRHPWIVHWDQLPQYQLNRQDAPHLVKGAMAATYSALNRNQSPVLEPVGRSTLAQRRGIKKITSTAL

[4] = molecular target: Activin receptor type-1B (Homo sapiens) (UniProt P36896); assay: Inhibition of ACVR1B (unknown origin) at 10 uM by Ambit Kinomescan binding assay
[5] = molecular target: Casein kinase I isoform gamma-1 (Homo sapiens) (UniProt Q9HCP0); assay: Inhibition of CSNK1G1 (unknown origin) at 10 uM by Ambit Kinomescan binding assay
Chain of Casein kinase I isoform gamma-1 (Homo sapiens) (Q9HCP0 whole entry, looked up, canonical isoform): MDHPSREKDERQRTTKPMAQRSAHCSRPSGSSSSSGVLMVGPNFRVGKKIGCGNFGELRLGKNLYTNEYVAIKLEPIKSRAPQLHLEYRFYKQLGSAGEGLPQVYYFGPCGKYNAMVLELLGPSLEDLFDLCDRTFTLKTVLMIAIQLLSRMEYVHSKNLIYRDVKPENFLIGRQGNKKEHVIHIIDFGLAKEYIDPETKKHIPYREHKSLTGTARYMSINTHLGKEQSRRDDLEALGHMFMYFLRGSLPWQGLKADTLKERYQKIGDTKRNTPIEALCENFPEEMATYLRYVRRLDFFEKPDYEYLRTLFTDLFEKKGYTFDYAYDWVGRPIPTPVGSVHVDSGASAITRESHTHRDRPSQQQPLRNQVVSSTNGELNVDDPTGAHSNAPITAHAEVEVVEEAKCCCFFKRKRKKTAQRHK

[6] = molecular target: Serine/threonine-protein kinase PLK4 (Homo sapiens) (UniProt O00444); assay: Inhibition of PLK4 (unknown origin) at 10 uM by Ambit Kinomescan binding assay
[7] = molecular target: Serine/threonine-protein kinase SMG1 (Homo sapiens) (UniProt Q96Q15); assay: Inhibition of SMG1 ATP labeling site harbouring DTVTIHSVGGTITILPTKTKPK in human A-375 cells at 0.5 uM by KiNativ Profiling analysis relative to control; format: cell-based
In short: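 Live A375 melanoma cells treated with compound at 5 or 0.5 μM, then lysed. Lysate kinases were labeled with a lysine-reactive ATP or ADP-biotin probe. Inhibition was read as protection of labeling sites from the probe.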

[8] = molecular target: Serine/threonine-protein kinase B-raf (Homo sapiens, UniProt P15056); assay: Inhibition of BRAF K2 labeling site in human Huh-7 cells at 1 uM by KiNativ Profiling analysis relative to control; format: cell-based
Chain of Serine/threonine-protein kinase B-raf (P15056 whole entry): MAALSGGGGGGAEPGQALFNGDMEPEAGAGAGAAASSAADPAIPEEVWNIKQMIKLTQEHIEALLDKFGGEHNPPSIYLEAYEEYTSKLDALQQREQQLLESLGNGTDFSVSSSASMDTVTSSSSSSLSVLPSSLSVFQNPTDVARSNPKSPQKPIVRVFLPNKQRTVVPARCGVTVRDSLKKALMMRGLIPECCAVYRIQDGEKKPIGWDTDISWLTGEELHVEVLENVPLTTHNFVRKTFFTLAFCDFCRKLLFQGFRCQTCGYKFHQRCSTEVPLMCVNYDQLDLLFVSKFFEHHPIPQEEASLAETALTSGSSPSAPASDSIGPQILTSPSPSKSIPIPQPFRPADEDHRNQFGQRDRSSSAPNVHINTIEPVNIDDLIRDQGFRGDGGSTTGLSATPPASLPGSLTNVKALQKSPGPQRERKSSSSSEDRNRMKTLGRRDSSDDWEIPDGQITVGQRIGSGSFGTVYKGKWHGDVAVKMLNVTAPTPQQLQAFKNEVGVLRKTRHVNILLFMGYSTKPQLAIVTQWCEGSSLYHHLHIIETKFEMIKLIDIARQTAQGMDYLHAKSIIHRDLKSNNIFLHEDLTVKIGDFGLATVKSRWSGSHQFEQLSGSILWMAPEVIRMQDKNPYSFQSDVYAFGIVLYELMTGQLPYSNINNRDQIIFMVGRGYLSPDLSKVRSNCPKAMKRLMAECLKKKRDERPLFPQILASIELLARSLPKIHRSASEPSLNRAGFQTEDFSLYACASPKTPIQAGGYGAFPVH

[9] = molecular target: Tyrosine-protein kinase TXK (Homo sapiens) (UniProt P42681); assay: Inhibition of TXK (unknown origin) at 10 uM by Ambit Kinomescan binding assay relative to control; values are per cent of control
Chain of Tyrosine-protein kinase TXK (Homo sapiens) (P42681 whole entry): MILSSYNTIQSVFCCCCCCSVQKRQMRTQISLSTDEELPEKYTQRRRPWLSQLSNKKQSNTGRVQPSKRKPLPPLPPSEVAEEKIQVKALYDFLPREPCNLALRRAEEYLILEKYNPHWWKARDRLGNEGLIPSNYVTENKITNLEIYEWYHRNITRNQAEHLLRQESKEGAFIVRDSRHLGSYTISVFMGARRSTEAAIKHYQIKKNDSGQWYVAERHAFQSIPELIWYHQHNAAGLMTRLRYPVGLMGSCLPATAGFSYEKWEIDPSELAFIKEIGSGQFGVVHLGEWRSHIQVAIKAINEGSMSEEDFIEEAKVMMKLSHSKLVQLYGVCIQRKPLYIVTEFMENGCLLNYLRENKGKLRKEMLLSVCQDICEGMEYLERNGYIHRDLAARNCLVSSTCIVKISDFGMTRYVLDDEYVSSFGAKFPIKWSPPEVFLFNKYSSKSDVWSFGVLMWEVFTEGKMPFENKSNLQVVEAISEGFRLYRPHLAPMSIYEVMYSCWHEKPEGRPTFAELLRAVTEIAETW

[10] = test system: Epidermal growth factor receptor (Homo sapiens), P00533 [UNDEFINED MUTATION]; assay: Inhibition of EGFR S752-I759del mutant (unknown origin) at 1 uM by Ambit Kinomescan binding assay relative to control
Chain of Epidermal growth factor receptor (Homo sapiens), P00533 [UNDEFINED MUTATION] (P00533 whole entry, looked up, stated change not applied): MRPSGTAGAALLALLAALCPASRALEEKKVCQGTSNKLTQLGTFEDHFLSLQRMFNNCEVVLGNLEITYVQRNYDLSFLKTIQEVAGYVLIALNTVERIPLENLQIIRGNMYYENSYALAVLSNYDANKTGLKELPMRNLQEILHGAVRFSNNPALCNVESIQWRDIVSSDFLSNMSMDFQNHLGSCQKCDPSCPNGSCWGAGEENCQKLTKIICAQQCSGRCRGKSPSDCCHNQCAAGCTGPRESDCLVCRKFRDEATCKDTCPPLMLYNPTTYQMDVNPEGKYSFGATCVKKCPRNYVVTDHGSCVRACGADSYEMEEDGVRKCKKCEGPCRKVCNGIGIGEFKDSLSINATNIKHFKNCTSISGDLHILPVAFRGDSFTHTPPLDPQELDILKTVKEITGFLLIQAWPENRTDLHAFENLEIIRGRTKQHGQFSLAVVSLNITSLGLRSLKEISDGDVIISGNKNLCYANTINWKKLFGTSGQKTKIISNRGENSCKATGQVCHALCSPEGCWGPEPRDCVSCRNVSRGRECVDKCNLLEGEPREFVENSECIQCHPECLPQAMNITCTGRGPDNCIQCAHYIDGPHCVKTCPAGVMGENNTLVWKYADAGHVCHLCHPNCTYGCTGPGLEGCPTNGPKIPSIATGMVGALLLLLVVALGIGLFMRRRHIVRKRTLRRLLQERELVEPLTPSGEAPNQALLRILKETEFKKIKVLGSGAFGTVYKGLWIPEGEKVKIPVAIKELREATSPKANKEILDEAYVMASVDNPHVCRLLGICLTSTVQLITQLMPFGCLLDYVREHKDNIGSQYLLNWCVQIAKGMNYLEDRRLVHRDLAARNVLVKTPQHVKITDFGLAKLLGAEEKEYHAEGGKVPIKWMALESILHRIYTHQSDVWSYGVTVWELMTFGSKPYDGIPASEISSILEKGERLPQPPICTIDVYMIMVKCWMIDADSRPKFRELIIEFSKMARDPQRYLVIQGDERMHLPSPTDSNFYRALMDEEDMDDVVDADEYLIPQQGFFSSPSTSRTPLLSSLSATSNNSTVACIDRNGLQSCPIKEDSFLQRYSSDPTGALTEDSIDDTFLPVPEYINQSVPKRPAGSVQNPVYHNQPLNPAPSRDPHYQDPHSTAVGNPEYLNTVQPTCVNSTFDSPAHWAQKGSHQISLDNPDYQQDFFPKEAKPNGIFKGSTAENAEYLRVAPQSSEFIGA

[11] = molecular target: Focal adhesion kinase 1 (Homo sapiens) (UniProt Q05397); assay: Inhibition of FAK (unknown origin) at 1 uM by Ambit Kinomescan binding assay relative to control
In short: (§1)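 In vitro ATP-site competition binding assay against a panel of over 420 kinases (KinomeScan), with compound tested at 10 or 1 μM.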

[12] = molecular target: Protein kinase C theta type (Homo sapiens) (UniProt Q04759); assay: Inhibition of PRKCQ (unknown origin) at 1 uM by Ambit Kinomescan binding assay relative to control; in short: as §1
Chain of Protein kinase C theta type (Homo sapiens) (Q04759 whole entry, looked up): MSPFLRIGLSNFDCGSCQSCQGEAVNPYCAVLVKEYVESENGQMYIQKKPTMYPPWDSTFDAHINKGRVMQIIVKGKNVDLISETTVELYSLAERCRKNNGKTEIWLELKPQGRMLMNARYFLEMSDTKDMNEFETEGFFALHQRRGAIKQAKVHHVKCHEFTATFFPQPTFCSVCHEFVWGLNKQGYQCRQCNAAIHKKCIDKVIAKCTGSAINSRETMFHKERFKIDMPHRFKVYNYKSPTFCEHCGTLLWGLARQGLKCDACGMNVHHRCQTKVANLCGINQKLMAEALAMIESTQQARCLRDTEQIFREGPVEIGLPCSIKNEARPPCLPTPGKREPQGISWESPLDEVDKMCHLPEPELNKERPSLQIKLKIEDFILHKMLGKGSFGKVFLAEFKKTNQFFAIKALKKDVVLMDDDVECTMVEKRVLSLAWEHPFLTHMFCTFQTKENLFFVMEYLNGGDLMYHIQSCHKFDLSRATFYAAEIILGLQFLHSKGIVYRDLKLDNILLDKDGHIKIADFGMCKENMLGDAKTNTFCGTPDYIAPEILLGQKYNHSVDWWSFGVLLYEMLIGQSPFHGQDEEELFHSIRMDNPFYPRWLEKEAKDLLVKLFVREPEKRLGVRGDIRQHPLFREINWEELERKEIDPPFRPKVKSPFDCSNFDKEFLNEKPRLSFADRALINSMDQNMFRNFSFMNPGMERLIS

[13] = molecular target: Serine/threonine-protein kinase RIO1 (Homo sapiens) (UniProt Q9BRS2); assay: Inhibition of RIOK1 (unknown origin) at 1 uM by Ambit Kinomescan binding assay relative to control
[14] = molecular target: T3, Interleukin-1 receptor-associated kinase 4 (Homo sapiens) (UniProt Q9NWZ3); assay: Inhibition of IRAK4 Lys2 labeling site in human A-375 cells at 0.5 uM by KiNativ Profiling analysis relative to control; format: cell-based
T3 sequence (whole entry): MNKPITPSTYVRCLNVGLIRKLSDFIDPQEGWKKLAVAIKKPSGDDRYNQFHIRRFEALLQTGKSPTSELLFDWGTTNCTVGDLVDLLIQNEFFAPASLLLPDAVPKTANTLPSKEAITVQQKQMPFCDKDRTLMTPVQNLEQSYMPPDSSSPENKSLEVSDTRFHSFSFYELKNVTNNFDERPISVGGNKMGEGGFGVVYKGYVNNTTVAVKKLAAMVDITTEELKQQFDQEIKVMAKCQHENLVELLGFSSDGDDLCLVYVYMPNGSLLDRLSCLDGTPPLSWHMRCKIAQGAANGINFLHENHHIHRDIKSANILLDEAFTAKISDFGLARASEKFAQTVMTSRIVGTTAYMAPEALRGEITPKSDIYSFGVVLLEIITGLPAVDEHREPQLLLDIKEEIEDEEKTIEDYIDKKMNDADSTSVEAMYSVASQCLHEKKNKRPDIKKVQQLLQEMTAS

[15] = molecular target: Cyclin-dependent kinase 4 (Homo sapiens) (UniProt P11802); assay: Inhibition of CDK4 Lys2 labeling site in human A-375 cells at 0.05 uM by KiNativ Profiling analysis relative to control; format: cell-based
Chain of Cyclin-dependent kinase 4 (Homo sapiens) (P11802 whole entry): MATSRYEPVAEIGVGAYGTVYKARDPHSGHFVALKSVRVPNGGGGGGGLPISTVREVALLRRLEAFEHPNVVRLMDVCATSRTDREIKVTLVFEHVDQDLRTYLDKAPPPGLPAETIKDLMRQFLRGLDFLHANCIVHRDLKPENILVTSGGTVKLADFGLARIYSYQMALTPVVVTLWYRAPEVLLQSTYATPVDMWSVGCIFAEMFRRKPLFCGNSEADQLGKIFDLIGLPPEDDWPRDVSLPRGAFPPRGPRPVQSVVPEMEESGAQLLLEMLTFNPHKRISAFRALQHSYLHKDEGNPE

[16] = molecular target: Wee1-like protein kinase (Homo sapiens) (UniProt P30291); assay: Inhibition of Wee1 Lys2 labeling site in human A-375 cells at 0.05 uM by KiNativ Profiling analysis relative to control; format: cell-based
[17] = molecular target: Tyrosine-protein kinase Lyn (Homo sapiens, UniProt P07948); assay: Inhibition of LYN (unknown origin) at 1 uM by Ambit Kinomescan binding assay relative to control; values are per cent of control

CNc1cc(Oc2cc(C(=O)Nc3cc(N4CCN(C)CC4)cc(C(F)(F)F)c3)ccc2C)ncn1
inhibition [1]: 14.4% | inhibition [2]: 0.2% | inhibition [3]: 11.7%

CCN1CCN(Cc2ccc(NC(=O)c3ccc(C)c(Oc4ccnc5[nH]ccc45)c3)cc2C(F)(F)F)CC1
inhibition [4]: inactive | inhibition [5]: inactive | inhibition [6]: inactive | inhibition [7]: -9.1% | inhibition [8]: 1.7% | residual activity [9]: 12%

CCN1CCN(Cc2ccc(NC(=O)c3ccc(C)c(/C=C/c4cnc5[nH]ccc5c4OC)c3)cc2C(F)(F)F)CC1
inhibition [10]: 1.4% | inhibition [11]: 84% | inhibition [12]: 83% | inhibition [13]: 20% | inhibition [14]: 10.3% | inhibition [15]: -10% | inhibition [16]: 19.2% | % of control [17]: 0.45%
